In data set [1] the target is Human immunodeficiency virus type 1 integrase (Human immunodeficiency virus 1) (UniProt Q7ZJM1). Put plainly: Binding affinity to His6-tagged recombinant HIV1 Integrase assessed as inhibition of protein interaction with 3xFLAG-tagged LEDGF/p75 at 100 uM preincubated for 30 mins followed by 3xFLAG-tagged LEDGF/p75 addition measured after 60 mins by AlphaScreen assay relative to control. In outline: (§1)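 His6-integrase (300 nM final) preincubated with compound 30 min at 4 °C, then FLAG-LEDGF/p75 (300 nM final) added for 60 min at 4 °C; Ni-chelate donor and anti-FLAG acceptor beads (20 µg/mL each) added, 1 h at 30 °C, light-protected. Buffer: 25 mM Tris-HCl pH 7.4, 150 mM NaCl, 1 mM MgCl2, 0.01% Tween-20, 0.1% BSA. Single-point screen at 100 µM; IC50 determined where inhibition exceeded 50%.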

The target of data set [2] is Human immunodeficiency virus type 1 integrase (Human immunodeficiency virus 1, UniProt Q7ZJM1). Nature of the data set: Binding affinity to His6-tagged recombinant HIV1 Integrase assessed as inhibition of protein interaction with 3xFLAG-tagged LEDGF/p75 preincubated for 30 mins followed by 3xFLAG-tagged LEDGF/p75 addition measured after 60 mins by AlphaScreen assay. In outline: as §1
For orientation: Alpha assays give light when donor and acceptor beads are brought close together.

The subject of data set [3] is Human immunodeficiency virus 1. Nature of the data set: Antiviral activity against HIV1 3B infected in human MT4 cells assessed as protection against virus-induced cytopathic effect by MTT assay. The format is functional, organism-based. As to conditions: Human immunodeficiency virus 1, 3B. The method in brief:
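MT-4 cells infected with 100–300 CCID50 of HIV-1 IIIB (virus titred in MT-4 cells) with five-fold serial dilutions of compound; protection from viral cytopathic effect read by MTT reduction to formazan, measured spectrophotometrically; EC50 = concentration giving 50% protection.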
On the technique in general: Cytopathic effects are the visible damage that an infection or toxin causes in cultured cells.

A short description of data set [4]: Cytotoxicity against human MT4 cells assessed as reduction in cell viability by MTT assay. The format is cell-based. In outline: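 Uninfected MT-4 cells exposed to five-fold serial dilutions of compound; viability measured by MTT reduction to formazan, read spectrophotometrically; CC50 = concentration killing 50% of cells.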
In general terms: Tetrazolium assays rely on reduction of a dye to a coloured formazan, in cell work by metabolically active cells.

The species named for a further data set is Homo sapiens. Put plainly: Inhibition of FLAG-tagged GST (unknown origin) at 100 uM by emission quenching AlphaScreen assay relative to control. The method in brief:
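Emission-quench counter-screen: FLAG-tagged GST (500 nM final) replaces integrase and LEDGF/p75, otherwise run as the AlphaScreen interaction assay (Ni-chelate donor and anti-FLAG acceptor beads, 20 µg/mL each, 1 h at 30 °C; Tris-HCl pH 7.4 buffer). Compound tested at 100 µM; percent inhibition of signal.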

The structures appear in SMILES notation. The source made the active and inactive calls. The rule behind the calls is not given here.

Results on 38 compounds are retold here after ChEMBL document CHEMBL3612005, “Discovery of N-aryl-naphthylamines as in vitro inhibitors of the interaction between HIV integrase and the cofactor LEDGF/p75” (Eur J Med Chem, 2015).

The term inhibition denotes the drop in the measured response relative to a control, in per cent. What is called IC50 is the concentration that inhibits the measured activity by half. As a reminder, the EC50 is the concentration giving half of the maximal effect. In general, CC50 refers to the concentration that lowers cell viability or growth by half.

Chain of Human immunodeficiency virus type 1 integrase (Human immunodeficiency virus 1) (Q7ZJM1 as listed by the source): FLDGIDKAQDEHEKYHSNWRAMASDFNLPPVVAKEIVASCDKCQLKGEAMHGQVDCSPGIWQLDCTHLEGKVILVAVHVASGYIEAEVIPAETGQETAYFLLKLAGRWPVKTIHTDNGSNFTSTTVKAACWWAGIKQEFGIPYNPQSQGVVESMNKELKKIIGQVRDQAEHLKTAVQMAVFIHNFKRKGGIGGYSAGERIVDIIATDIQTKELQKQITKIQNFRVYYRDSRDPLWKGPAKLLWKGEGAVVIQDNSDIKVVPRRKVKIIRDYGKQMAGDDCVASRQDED
Chain of Human immunodeficiency virus type 1 integrase (Q7ZJM1 whole entry): as the sequence (Q7ZJM1 as listed by the source) above

On to `COc1ccccc1Nc1ccc(OC)c2ccccc12`, for which the inhibition result in data set [1] was “inactive”.

In the case of `O=C(O)c1ccc(Nc2cccc3ccccc23)cc1`, the inhibition in data set [1] turned out to be 39%.

With `COc1c(Nc2ccc(C(=O)O)cc2)ccc2ccccc12`, in data set [1], the inhibition result is “inactive”.

Consider `O=C(O)c1ccccc1Nc1c(O)ccc2ccccc12`, for which the inhibition in data set [1] came out at 56%.

In the case of `O=C(O)c1ccc(Nc2ccc(O)c3ccccc23)cc1`, the inhibition amounted to 95% in data set [1] and 16% in the data set listed under Homo sapiens. In data set [2], the IC50 amounted to 2.5 µM. The EC50 in data set [3] is > 1.07 µM. Also, the CC50 in data set [4] amounted to 1.07 µM.

For `O=C(O)c1ccc(Nc2ccc3ccccc3c2O)cc1`, the inhibition in data set [1] was 66%. Also, the 50% inhibitory concentration (IC50) in data set [2] came to 70.1 µM. Also, in data set [3], the EC50 was > 23.7 µM. Besides, in data set [4], the cytotoxic concentration (CC50) came to 23.7 µM.

In the case of `COC(=O)c1ccc(Nc2cccc3ccccc23)cc1`, in data set [1], the inhibition was 62%. Moreover, in data set [3], the EC50 was > 27.5 µM. For the same compound, the CC50 in data set [4] is 27.5 µM.

On to `Fc1ccc(Nc2ccc(F)c3ccccc23)cc1`, for which the inhibition in data set [1] is 63%. Besides, the IC50 in data set [2] was > 100 µM. Further, in data set [3], the EC50 is > 38.4 µM. In addition, the cytotoxic concentration (CC50) in data set [4] came to 38.4 µM.

Take `COc1ccc(Nc2ccc(OC)c3ccccc23)cc1`: the inhibition in data set [1] is 57%.

For the compound `COc1ccc(Nc2ccc(OC)c3ccccc23)cc1C(=O)O`, in data set [1], the inhibition was 41%.

Take `CSc1ccc(Nc2ccc(F)c3ccccc23)cc1`: in data set [1], the inhibition entry is “inactive”.

In the case of `COC(=O)c1ccc(Nc2ccc3ccccc3c2O)cc1`, the inhibition in data set [1] was 58%.

For the compound `COC(=O)c1cc(Nc2ccc(OC)c3ccccc23)ccc1OC`, the inhibition entry in data set [1] was “inactive”. This compound also displayed an inhibition in the data set filed under Homo sapiens of 92%.

For the compound `COC(=O)c1ccc(Nc2ccc(O)c3ccccc23)cc1`, the inhibition in data set [1] turned out to be 49%.

As for `COc1ccc2ccccc2c1Nc1c(OC)ccc2ccccc12`, the inhibition was determined as 100% in data set [1] and 74% in the data set listed under Homo sapiens. For the same compound, the IC50 in data set [2] worked out at 13.8 µM. For the same compound, the EC50 in data set [3] was > 3.41 µM. In addition, the CC50 in data set [4] came to 3.41 µM.

Take `COc1c(Nc2ccccc2)ccc2ccccc12`: the inhibition entry in data set [1] is “inactive”.

For `COc1ccc(Nc2ccccc2)c2ccccc12`, in data set [1], the inhibition entry was “inactive”.

On to `Oc1c(Nc2ccccc2)ccc2ccccc12`, for which the inhibition in data set [1] was 61%.

For `O=S(=O)(c1ccc(O)cc1)c1ccc(O)c2ccccc12`, the inhibition in data set [1] was 30%.

Turning to `COc1c(Nc2ccc(I)cc2)ccc2ccccc12`, in data set [1], the inhibition entry was “inactive”.

`O=C(O)c1ccc(Cn2ccc(=O)c3ccccc32)cc1`: the inhibition result in data set [1] is “inactive”.

Take `COC(=O)c1ccc(Nc2ccc(OC)c3ccccc23)cc1`: the inhibition in data set [1] came out at 59%. In data set [2], the IC50 is 34.8 µM. In addition, in the data set listed under Homo sapiens, the inhibition result was “inactive”.

With `CC(=O)c1cn(Cc2ccc(C(=O)O)cc2)c2ccccc2c1=O`, the inhibition entry in data set [1] was “inactive”.

Consider `COc1ccc(S(=O)(=O)c2ccc(OC)c3ccccc23)cc1`, for which the inhibition entry in data set [1] was “inactive”.

Consider `CCOC(=O)c1cn(Cc2ccc(C(=O)OC)cc2)c2ccccc2c1=O`, for which the inhibition in data set [1] worked out at 60%. In data set [2], the 50% inhibitory concentration (IC50) was > 100 µM. Besides, in data set [3], the EC50 was > 5.63 µM. In data set [4], the CC50 was 5.63 µM.

With `O=C(O)c1cc(Nc2ccc(O)c3ccccc23)ccc1O`, the inhibition in data set [1] turned out to be 88%; in the data set filed under Homo sapiens it was 52%. Besides, in data set [2], the half-maximal inhibitory concentration (IC50) was 19.1 µM. In addition, the EC50 in data set [3] was > 126 µM. Besides, the CC50 in data set [4] amounted to 126 µM.

Take `Oc1ccc(Nc2ccc(O)c3ccccc23)cc1`: the inhibition stood at 95% in data set [1] and 84% in the data set listed under Homo sapiens.

Regarding `COC(=O)c1ccc(Cn2ccc(=O)c3ccccc32)cc1`, the inhibition in data set [1] is 25%.

As for `COC(=O)c1ccccc1Nc1c(OC)ccc2ccccc12`, the inhibition result in data set [1] was “inactive”.

In the case of `O=C(O)c1ccc(Cn2cc(C(=O)O)c(=O)c3ccccc32)cc1`, the inhibition in data set [1] was 16%.

On to `Oc1ccc(Sc2ccc(O)c3ccccc23)cc1`, for which, in data set [1], the inhibition worked out at 38%.

As for `COC(=O)c1ccccc1Nc1c(O)ccc2ccccc12`, the inhibition in data set [1] turned out to be 28%.

On to `COC(=O)c1ccc(Nc2ccc3ccccc3c2OC)cc1`, for which the inhibition entry in data set [1] was “inactive”.

Turning to `COC(=O)c1ccc(Cn2cc(C(C)=O)c(=O)c3ccccc32)cc1`, the inhibition in data set [1] stood at 46%.

On to `Cc1ccc(-c2c(C(OC(C)(C)C)C(=O)O)ccc3sc(C)cc23)cc1` (stereo not given), for which, in data set [2], the IC50 is 0.046 µM. In addition, the EC50 in data set [3] turned out to be 0.069 µM. In addition, the CC50 in data set [4] amounted to 96 µM.

With `COc1ccc(Nc2ccc(C(=O)O)cc2)c2ccccc12`, in data set [1], the inhibition was determined as 33%.

For the compound `COc1ccc(I)cc1Nc1ccc(OC)c2ccccc12`, the inhibition in data set [1] was 61%. Further, the IC50 in data set [2] was found to be 28.9 µM. The half-maximal effective concentration (EC50) in data set [3] is > 12.5 µM. In addition, the CC50 in data set [4] was determined as 12.5 µM.

Regarding `COc1ccc(Sc2ccc(OC)c3ccccc23)cc1`, in data set [1], the inhibition entry was “inactive”.
